Laboratory results as given in ChEMBL document CHEMBL1146132, “Synthesis and activity of small molecule GPR40 agonists” (Bioorg Med Chem Lett, 2006).

Columns and labels:
[1] = target: T1, Free fatty acid receptor 1 (Homo sapiens, UniProt O14842); test: Agonist potency at human GPR40 expressed in CHO cells relative to standard by luciferase reporter gene assay; type: functional, cell-based
[2] = target: T1, Free fatty acid receptor 1; test: Agonist potency at human GPR40 expressed in CHO cells; type: functional, cell-based
How it was run: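 Ten-point dose–response in CHO cells stably expressing human GPR40. Receptor activation was read out by a Gal4/Elk1/luciferase reporter gene. Potency was taken from the curve and reported as pEC50.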

T1 sequence (O14842 whole entry): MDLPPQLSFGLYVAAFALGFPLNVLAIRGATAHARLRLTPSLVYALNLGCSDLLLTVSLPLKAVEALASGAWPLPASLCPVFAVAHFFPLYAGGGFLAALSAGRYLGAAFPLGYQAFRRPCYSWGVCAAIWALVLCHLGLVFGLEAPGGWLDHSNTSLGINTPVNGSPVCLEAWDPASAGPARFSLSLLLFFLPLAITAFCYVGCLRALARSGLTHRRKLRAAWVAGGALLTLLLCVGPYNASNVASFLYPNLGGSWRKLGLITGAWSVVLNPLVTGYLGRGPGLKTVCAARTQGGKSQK

| SMILES | %max [1] | EC50 [2] |
| --- | --- | --- |
| Cc1nc(-c2ccc(C(F)(F)F)cc2)sc1CNc1ccc([C@H]2C[C@@H]2C(=O)NO)cc1 | 78% | 0.00692 µM |
| CC(CC(=O)O)c1ccc(NCc2cccc(Oc3ccccc3)c2)cc1 (configuration not stated) | 83% | 0.126 µM |
| O=C(O)[C@H]1C[C@@H]1c1ccc(NCc2cccc(Oc3ccccc3)c2)cc1 (stereo in doubt; 10A) [listing 1 of 2 here] |  | 0.0135 µM |
| CNC(=O)CCc1ccc(NCc2cccc(Oc3ccccc3)c2)cc1 | 67% | 0.049 µM |
| Cc1nc(-c2ccc(C(F)(F)F)cc2)sc1CNc1ccc(CCCC(=O)O)cc1 | 44% | > 10 µM |
| CC(Cc1ccc(NCc2cccc(Oc3ccccc3)c2)cc1)C(=O)O (configuration not stated) | 70% | 0.1 µM |
| O=C(O)CSc1ccc(NCc2cccc(Oc3ccccc3)c2)cc1 | 84% | 0.324 µM |
| Cc1nc(-c2ccc(C(F)(F)F)cc2)sc1CNc1ccc([C@H]2C[C@@H]2C(=O)O)cc1 (stereo in doubt; 10B) [listing 1 of 2 here] |  | 0.00245 µM |
| Cc1nc(-c2ccc(C(F)(F)F)cc2)sc1CNc1ccc([C@H]2C[C@@H]2C(=O)NC(C)C)cc1 (stereo in doubt; 24B) [listing 1 of 2 here] |  | 0.011 µM |
| O=C(O)c1ccc(NCc2cccc(Oc3ccccc3)c2)cc1 | 86% | > 10 µM |
| Cc1nc(-c2ccc(C(F)(F)F)cc2)sc1CNc1ccc([C@H]2C[C@@H]2C(=O)NC(C)C)cc1 (stereo in doubt; 22B) [listing 1 of 2 here] | 69% |  |
| NC(=O)CCc1ccc(NCc2cccc(Oc3ccccc3)c2)cc1 | 68% | 0.0513 µM |
| O=C(O)CCCc1ccc(NCc2cccc(Oc3ccccc3)c2)cc1 | 59% | 1.12 µM |
| O=C(O)[C@H]1C[C@@H]1c1ccc(NCc2cccc(Oc3ccccc3)c2)cc1 (stereo in doubt; 14A) [listing 1 of 2 here] |  | 0.0123 µM |
| Cc1nc(-c2ccc(C(F)(F)F)cc2)sc1CNc1ccc([C@H]2C[C@@H]2C(=O)NC(C)C)cc1 (stereo in doubt; 22B) [listing 2 of 2 here] |  | 0.0141 µM |
| Cc1nc(-c2ccc(C(F)(F)F)cc2)sc1CNc1ccc(CC(C)C(=O)O)cc1 (configuration not stated) | 100% | 0.355 µM |
| Cc1nc(-c2ccc(C(F)(F)F)cc2)sc1CNc1ccc([C@H]2C[C@@H]2C(=O)N[C@H](C)c2ccccc2)cc1 | 42% | 0.0537 µM |
| O=C(O)/C=C/c1ccc(NCc2cccc(Oc3ccccc3)c2)cc1 | 76% | 0.145 µM |
| O=C(O)[C@@H]1C[C@H]1c1ccc(NCc2cccc(Oc3ccccc3)c2)cc1 | 64% | 0.562 µM |
| Cc1nc(-c2ccc(C(F)(F)F)cc2)sc1CNc1ccc([C@H]2C[C@@H]2C(=O)O)cc1 (stereo in doubt; 10B) [listing 2 of 2 here] | 81% |  |
| Cc1nc(-c2ccc(C(F)(F)F)cc2)sc1CNc1ccc([C@H]2C[C@@H]2C(=O)O)cc1 (stereo in doubt; 14B) [listing 1 of 2 here] |  | 0.0049 µM |
| Cc1nc(-c2ccc(C(F)(F)F)cc2)sc1CNc1ccc(C(C)CC(=O)O)cc1 (configuration not stated) | 109% | 0.0589 µM |
| Cc1nc(-c2ccc(C(F)(F)F)cc2)sc1CNc1ccc([C@H]2C[C@@H]2C(=O)O)cc1 (stereo in doubt; 14B) [listing 2 of 2 here] | 89% |  |
| Cc1nc(-c2ccc(C(F)(F)F)cc2)sc1CNc1ccc(CCC(=O)O)cc1 | 108% | 0.0676 µM |

| SMILES | %max [1] | EC50 [2] |
| --- | --- | --- |
| Cc1nc(-c2ccc(C(F)(F)F)cc2)sc1CNc1ccc(C(=O)O)cc1 | 10% | > 10 µM |
| O=C(O)CCc1ccc(NCc2cccc(Oc3ccccc3)c2)cc1 [GW9508] | 86% | 0.0646 µM |
| Cc1nc(-c2ccc(C(F)(F)F)cc2)sc1CNc1ccc(OCC(=O)O)cc1 | 100% | 0.288 µM |
| Cc1nc(-c2ccc(C(F)(F)F)cc2)sc1CNc1ccc([C@H]2C[C@@H]2C(=O)N(C)C)cc1 | 49% | 0.0661 µM |
| Cc1nc(-c2ccc(C(F)(F)F)cc2)sc1CNc1ccc([C@H]2C[C@@H]2C(=O)NC2CCNC2)cc1 (some centres not stated) | 52% | 0.204 µM |
| O=C(O)COc1ccc(NCc2cccc(Oc3ccccc3)c2)cc1 | 84% | 2.04 µM |
| Cc1nc(-c2ccc(C(F)(F)F)cc2)sc1CNc1ccc([C@H]2C[C@@H]2C(=O)NC(C)C)cc1 (stereo in doubt; 24B) [listing 2 of 2 here] | 71% |  |
| CC(C)(Oc1ccc(NCc2cccc(Oc3ccccc3)c2)cc1)C(=O)O | 14% | > 10 µM |
| CC(C)NC(=O)CCc1ccc(NCc2cccc(Oc3ccccc3)c2)cc1 | 66% | 0.0398 µM |
| O=C(O)[C@H]1C[C@@H]1c1ccc(NCc2cccc(Oc3ccccc3)c2)cc1 (stereo in doubt; 14A) [listing 2 of 2 here] | 88% |  |
| Cc1nc(-c2ccc(C(F)(F)F)cc2)sc1CNc1ccc(/C=C/C(=O)O)cc1 | 95% | 0.0363 µM |
| Cc1nc(-c2ccc(C(F)(F)F)cc2)sc1CNc1ccc([C@H]2C[C@@H]2C(N)=O)cc1 | 80% | 0.00447 µM |
| O=C(NO)[C@H]1C[C@@H]1c1ccc(NCc2cccc(Oc3ccccc3)c2)cc1 | 90% | 0.0148 µM |
| Cc1nc(-c2ccc(C(F)(F)F)cc2)sc1CNc1ccc(CCC(=O)NC(C)C)cc1 | 84% | 0.1 µM |
| O=C(O)[C@H]1C[C@@H]1c1ccc(NCc2cccc(Oc3ccccc3)c2)cc1 (stereo in doubt; 10A) [listing 2 of 2 here] | 72% |  |
| Cc1nc(-c2ccc(C(F)(F)F)cc2)sc1CNc1ccc([C@@H]2C[C@@H]2C(=O)O)cc1 | 68% | 0.302 µM |
| CN(C)C(=O)CCc1ccc(NCc2cccc(Oc3ccccc3)c2)cc1 | 50% | 0.174 µM |
| O=C(CCc1ccc(NCc2cccc(Oc3ccccc3)c2)cc1)N1CCCC1 | 46% | 0.115 µM |
| CC(C)NC(=O)[C@H]1C[C@@H]1c1ccc(NCc2cccc(Oc3ccccc3)c2)cc1 | 62% | 0.0126 µM |
| Cc1nc(-c2ccc(C(F)(F)F)cc2)sc1CNc1ccc([C@H]2C[C@@H]2C(=O)NC2CCC2)cc1 | 55% | 0.00912 µM |
| O=C(O)Cc1ccc(NCc2cccc(Oc3ccccc3)c2)cc1 | 36% | > 10 µM |
| Cc1nc(-c2ccc(C(F)(F)F)cc2)sc1CNc1ccc(CC(=O)O)cc1 | 18% | > 10 µM |
| Cc1nc(-c2ccc(C(F)(F)F)cc2)sc1CNc1ccc(CCC(N)=O)cc1 | 88% | 0.0129 µM |
